In PubChem BioAssay AID504597 (Broad Institute, 2011):

Test system: U2OS HRE-luciferase reporter, luminescence, HIF activation
Test: hypoxia pathway transcriptional activation in cells – U2OS cells, luminescence, dry powder, set 9, dose response (AID 504597)
Method in brief: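 Measured by: luciferase luminescence, Steady-Glo reagent. System: U2OS cells carrying 3×HRE-luciferase reporter. Amount: 6,000 cells per well. Compound: 8-point series in 3-fold steps, pinned from 7.5 mM stock.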

**Q.** How did the AC40 turn out when `Clc1cccc(CNc2nc(-c3ccccn3)nnc2-c2ccccc2)c1` was run?
**A.** 1480 nM

**Q.** For `CC(C)(C)CCNc1nc(-c2ccccn2)nnc1-c1ccccc1`, which AC40 is on record?
**A.** 1020 nM

**Q.** `c1ccc(-c2cccc(CNc3nc(-c4ccccn4)nnc3-c3ccccc3)c2)cc1` was tested. Which AC40 did it give?
**A.** 816 nM

**Q.** For `CC(C)(C)c1ccc(CNc2nc(-c3ccccn3)nnc2-c2ccccc2)cc1`, which AC40 is on record?
**A.** 546 nM

**Q.** How did the AC40 turn out when `c1ccc(-c2ccc(CNc3nc(-c4ccccn4)nnc3-c3ccccc3)cc2)cc1` was run?
**A.** 461 nM

**Q.** For `c1ccc(CCNc2nc(-c3ccccn3)nnc2-c2ccccc2)cc1`, which AC40 is on record?
**A.** 3210 nM
